According to ChEMBL document CHEMBL3784971, “Synthesis, characterization, antimicrobial and biofilm inhibitory studies of new esterquats” (Bioorg Med Chem Lett, 2016):
≈ marks a conversion by molar mass, not a printed value. Blank lines part the entries; values can stand above or below the compound they belong to.

Key:
Pichia sporocuriosa [1] = assay: Fungicidal activity against Issatchenkia hanoiensis MTCC 4755 after 24 hrs by serial dilution method; format: functional; conditions: MTCC 4755, 24 h
Candida albicans [2] = assay: Fungicidal activity against Candida albicans MTCC 7315 after 24 hrs by serial dilution method; format: functional; conditions: MTCC 7315, 24 h
Staphylococcus aureus [3] = assay: Antimicrobial activity against Staphylococcus aureus MTCC 96 assessed as growth inhibition after 24 hrs by agar well diffusion method; format: functional; conditions: MTCC 96, 24 h
Escherichia coli [4] = assay: Bactericidal activity against Escherichia coli MTCC 739 after 24 hrs by serial dilution method; format: functional; conditions: MTCC 739, 24 h
Candida albicans [5] = assay: Fungicidal activity against Candida albicans MTCC 183 after 24 hrs by serial dilution method; format: functional; conditions: MTCC 183, 24 h
Bacillus subtilis [6] = assay: Antimicrobial activity against Bacillus subtilis MTCC 121 assessed as growth inhibition after 24 hrs by agar well diffusion method; format: functional; conditions: MTCC 121, 24 h
Staphylococcus aureus [7] = assay: Bactericidal activity against Staphylococcus aureus MLS16 MTCC 2940 after 24 hrs by serial dilution method; format: functional; conditions: MLS16 MTCC 2940, 24 h
Candida albicans [8] = assay: Fungicidal activity against Candida albicans MTCC 1637 after 24 hrs by serial dilution method; format: functional; conditions: MTCC 1637, 24 h
Pseudomonas aeruginosa = assay: Antimicrobial activity against Pseudomonas aeruginosa MTCC 2453 assessed as growth inhibition after 24 hrs by agar well diffusion method; format: functional; conditions: MTCC 2453, 24 h
Nakaseomyces glabratus [9] = assay: Antimicrobial activity against Candida glabrata MTCC 3019 assessed as growth inhibition after 24 hrs by agar well diffusion method; format: functional; conditions: MTCC 3019, 24 h
Raoultella planticola [10] = assay: Antimicrobial activity against Klebsiella planticola MTCC 530 assessed as growth inhibition after 24 hrs by agar well diffusion method; format: functional; conditions: MTCC 530, 24 h
[Candida] aaseri [11] = Fungicidal activity against Candida aaseri MTCC 1962 after 24 hrs by serial dilution method; format: functional; conditions: Yamadazyma aaseri, MTCC 1962, 24 h
Candida albicans [12] = assay: Fungicidal activity against Candida albicans MTCC 854 after 24 hrs by serial dilution method; format: functional; conditions: MTCC 854, 24 h
Staphylococcus aureus [13] = assay: Bactericidal activity against Staphylococcus aureus MTCC 96 after 24 hrs by serial dilution method; format: functional; conditions: MTCC 96, 24 h
Candida albicans [14] = assay: Fungicidal activity against Candida albicans MTCC 3958 after 24 hrs by serial dilution method; format: functional; conditions: MTCC 3958, 24 h
Candida albicans [15] = assay: Fungicidal activity against Candida albicans MTCC 4748 after 24 hrs by serial dilution method; format: functional; conditions: MTCC 4748, 24 h
Staphylococcus aureus [16] = assay: Antimicrobial activity against Staphylococcus aureus MLS16 MTCC 2940 assessed as growth inhibition after 24 hrs by agar well diffusion method; format: functional; conditions: MLS16 MTCC 2940, 24 h
Candida parapsilosis [17] = assay: Antimicrobial activity against Candida parapsilosis MTCC 1744 assessed as growth inhibition after 24 hrs by agar well diffusion method; format: functional; conditions: Lodderomyces parapsilosis, MTCC 1744, 24 h
Micrococcus luteus [18] = assay: Bactericidal activity against Micrococcus luteus MTCC 2470 after 24 hrs by serial dilution method; format: functional; conditions: MTCC 2470, 24 h
Pichia sporocuriosa [19] = assay: Antimicrobial activity against Issatchenkia hanoiensis MTCC 4755 assessed as growth inhibition after 24 hrs by agar well diffusion method; format: functional; conditions: MTCC 4755, 24 h
Candida albicans [20] = assay: Antimicrobial activity against Candida albicans MTCC 3018 assessed as growth inhibition after 24 hrs by agar well diffusion method; format: functional; conditions: MTCC 3018, 24 h
Candida albicans [21] = assay: Antimicrobial activity against Candida albicans MTCC 227 assessed as growth inhibition after 24 hrs by agar well diffusion method; format: functional; conditions: MTCC 227, 24 h
Candida albicans [22] = assay: Antimicrobial activity against Candida albicans MTCC 854 assessed as growth inhibition after 24 hrs by agar well diffusion method; format: functional; conditions: MTCC 854, 24 h
Bacillus subtilis [23] = assay: Bactericidal activity against Bacillus subtilis MTCC 121 after 24 hrs by serial dilution method; format: functional; conditions: MTCC 121, 24 h
Escherichia coli [24] = assay: Antimicrobial activity against Escherichia coli MTCC 739 assessed as growth inhibition after 24 hrs by agar well diffusion method; format: functional; conditions: MTCC 739, 24 h
Candida parapsilosis [25] = assay: Fungicidal activity against Candida parapsilosis MTCC 1744 after 24 hrs by serial dilution method; format: functional; conditions: Lodderomyces parapsilosis, MTCC 1744, 24 h
Candida albicans [26] = assay: Antimicrobial activity against Candida albicans MTCC 183 assessed as growth inhibition after 24 hrs by agar well diffusion method; format: functional; conditions: MTCC 183, 24 h
Candida albicans [27] = assay: Fungicidal activity against Candida albicans MTCC 227 after 24 hrs by serial dilution method; format: functional; conditions: MTCC 227, 24 h
Candida albicans [28] = assay: Antimicrobial activity against Candida albicans MTCC 3958 assessed as growth inhibition after 24 hrs by agar well diffusion method; format: functional; conditions: MTCC 3958, 24 h
Nakaseomyces glabratus [29] = assay: Fungicidal activity against Candida glabrata MTCC 3019 after 24 hrs by serial dilution method; format: functional; conditions: MTCC 3019, 24 h
Candida albicans [30] = assay: Fungicidal activity against Candida albicans MTCC 3018 after 24 hrs by serial dilution method; format: functional; conditions: MTCC 3018, 24 h
Candida albicans [31] = assay: Fungicidal activity against Candida albicans MTCC 3017 after 24 hrs by serial dilution method; format: functional; conditions: MTCC 3017, 24 h
Staphylococcus aureus [32] = assay: Antibiofilm activity against Staphylococcus aureus MTCC 96 after 24 hrs by crystal violet staining based assay; format: functional, organism-based; conditions: MTCC 96, 24 h
Procedure, shortened: (§1)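 Biofilm inhibition tested for amine esters and esterquats. IC50 values (µg/mL) are the mean of three determinations, with ciprofloxacin as reference.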

Candida albicans [33] = assay: Antimicrobial activity against Candida albicans MTCC 7315 assessed as growth inhibition after 24 hrs by agar well diffusion method; format: functional; conditions: MTCC 7315, 24 h
Bacillus subtilis [34] = assay: Antibiofilm activity against Bacillus subtilis MTCC 121 after 24 hrs by crystal violet staining based assay; format: functional, organism-based; conditions: MTCC 121, 24 h; procedure, shortened: as §1
Candida albicans [35] = assay: Antimicrobial activity against Candida albicans MTCC 1637 assessed as growth inhibition after 24 hrs by agar well diffusion method; format: functional; conditions: MTCC 1637, 24 h
[Candida] aaseri [36] = Antimicrobial activity against Candida aaseri MTCC 1962 assessed as growth inhibition after 24 hrs by agar well diffusion method; format: functional; conditions: Yamadazyma aaseri, MTCC 1962, 24 h
Micrococcus luteus [37] = assay: Antimicrobial activity against Micrococcus luteus MTCC 2470 assessed as growth inhibition after 24 hrs by agar well diffusion method; format: functional; conditions: MTCC 2470, 24 h
Pichia kudriavzevii [38] = assay: Fungicidal activity against Candida krusei MTCC 3020 after 24 hrs by serial dilution method; format: functional; conditions: MTCC 3020, 24 h
Micrococcus luteus [39] = assay: Antibiofilm activity against Micrococcus luteus MTCC 2470 after 24 hrs by crystal violet staining based assay; format: functional, organism-based; conditions: MTCC 2470, 24 h; procedure, shortened: as §1
Raoultella planticola [40] = assay: Bactericidal activity against Klebsiella planticola MTCC 530 after 24 hrs by serial dilution method; format: functional; conditions: MTCC 530, 24 h
Candida albicans [41] = assay: Antimicrobial activity against Candida albicans MTCC 3017 assessed as growth inhibition after 24 hrs by agar well diffusion method; format: functional; conditions: MTCC 3017, 24 h
Staphylococcus aureus [42] = assay: Antibiofilm activity against Staphylococcus aureus MLS16 MTCC 2940 after 24 hrs by crystal violet staining based assay; format: functional, organism-based; conditions: MLS16 MTCC 2940, 24 h; procedure, shortened: as §1
Candida albicans [43] = assay: Antimicrobial activity against Candida albicans MTCC 4748 assessed as growth inhibition after 24 hrs by agar well diffusion method; format: functional; conditions: MTCC 4748, 24 h
Pichia kudriavzevii [44] = assay: Antimicrobial activity against Candida krusei MTCC 3020 assessed as growth inhibition after 24 hrs by agar well diffusion method; format: functional; conditions: MTCC 3020, 24 h

MIC (Staphylococcus aureus [3]): 3.9 µg/mL (≈ 13 µM)
MIC (Bacillus subtilis [6]): 7.8 µg/mL (≈ 26 µM)
MIC (Pseudomonas aeruginosa): > 125 µg/mL
MIC (Nakaseomyces glabratus [9]): 31.2 µg/mL (≈ 104 µM)
MIC (Staphylococcus aureus [16]): 3.9 µg/mL (≈ 13 µM)
MIC (Candida parapsilosis [17]): 31.2 µg/mL (≈ 104 µM)
MIC (Pichia sporocuriosa [19]): 31.2 µg/mL (≈ 104 µM)
MIC (Candida albicans [20]): 31.2 µg/mL (≈ 104 µM)
MIC (Candida albicans [21]): 31.2 µg/mL (≈ 104 µM)
MIC (Candida albicans [22]): 15.6 µg/mL (≈ 52.1 µM)
MIC (Escherichia coli [24]): > 125 µg/mL
MIC (Candida albicans [26]): 31.2 µg/mL (≈ 104 µM)
MIC (Candida albicans [28]): 31.2 µg/mL (≈ 104 µM)
IC50 (Staphylococcus aureus [32]): 2.6 µg/mL (≈ 8.68 µM)
MIC (Candida albicans [33]): 62.5 µg/mL (≈ 209 µM)
IC50 (Bacillus subtilis [34]): 4.2 µg/mL (≈ 14 µM)
MIC (Candida albicans [35]): 15.6 µg/mL (≈ 52.1 µM)
MIC ([Candida] aaseri [36]): 15.6 µg/mL (≈ 52.1 µM)
MIC (Micrococcus luteus [37]): 15.6 µg/mL (≈ 52.1 µM)
IC50 (Micrococcus luteus [39]): 2.2 µg/mL (≈ 7.35 µM)
MIC (Candida albicans [41]): 15.6 µg/mL (≈ 52.1 µM)
IC50 (Staphylococcus aureus [42]): 3.9 µg/mL (≈ 13 µM)
MIC (Candida albicans [43]): 62.5 µg/mL (≈ 209 µM)
MIC (Pichia kudriavzevii [44]): 15.6 µg/mL (≈ 52.1 µM)
SMILES: CCCCCCNCCCCCCCCCCC(=O)OC
MFC (Pichia sporocuriosa [1]): 31.2 µg/mL (≈ 104 µM)
MFC (Candida albicans [2]): 62.5 µg/mL (≈ 209 µM)
MBC (Escherichia coli [4]): > 125 µg/mL
MFC (Candida albicans [5]): 62.5 µg/mL (≈ 209 µM)
MBC (Staphylococcus aureus [7]): 7.8 µg/mL (≈ 26 µM)
MFC (Candida albicans [8]): 31.2 µg/mL (≈ 104 µM)
MIC (Raoultella planticola [10]): > 125 µg/mL
MFC ([Candida] aaseri [11]): 31.2 µg/mL (≈ 104 µM)
MFC (Candida albicans [12]): 31.2 µg/mL (≈ 104 µM)
MBC (Staphylococcus aureus [13]): 7.8 µg/mL (≈ 26 µM)
MFC (Candida albicans [14]): 62.5 µg/mL (≈ 209 µM)
MFC (Candida albicans [15]): 62.5 µg/mL (≈ 209 µM)
MBC (Micrococcus luteus [18]): 31.2 µg/mL (≈ 104 µM)
MBC (Bacillus subtilis [23]): 15.6 µg/mL (≈ 52.1 µM)
MFC (Candida parapsilosis [25]): 62.5 µg/mL (≈ 209 µM)
MFC (Candida albicans [27]): 31.2 µg/mL (≈ 104 µM)
MFC (Nakaseomyces glabratus [29]): 31.2 µg/mL (≈ 104 µM)
MFC (Candida albicans [30]): 62.5 µg/mL (≈ 209 µM)
MFC (Candida albicans [31]): 31.2 µg/mL (≈ 104 µM)
MFC (Pichia kudriavzevii [38]): 31.2 µg/mL (≈ 104 µM)
MBC (Raoultella planticola [40]): > 125 µg/mL

MIC (Staphylococcus aureus [3]): 3.9 µg/mL
MIC (Bacillus subtilis [6]): 7.8 µg/mL
MIC (Pseudomonas aeruginosa): > 125 µg/mL
MIC (Nakaseomyces glabratus [9]): 31.2 µg/mL
MIC (Staphylococcus aureus [16]): 3.9 µg/mL
MIC (Candida parapsilosis [17]): 15.6 µg/mL
MIC (Pichia sporocuriosa [19]): 15.6 µg/mL
MIC (Candida albicans [20]): 15.6 µg/mL
MIC (Candida albicans [21]): 15.6 µg/mL
MIC (Candida albicans [22]): 31.2 µg/mL
MIC (Escherichia coli [24]): > 125 µg/mL
MIC (Candida albicans [26]): 15.6 µg/mL
MIC (Candida albicans [28]): 15.6 µg/mL
IC50 (Staphylococcus aureus [32]): 2.5 µg/mL
MIC (Candida albicans [33]): 15.6 µg/mL
IC50 (Bacillus subtilis [34]): 4.4 µg/mL
MIC (Candida albicans [35]): 31.2 µg/mL
MIC ([Candida] aaseri [36]): 15.6 µg/mL
MIC (Micrococcus luteus [37]): 7.8 µg/mL
IC50 (Micrococcus luteus [39]): 2.5 µg/mL
MIC (Candida albicans [41]): 15.6 µg/mL
IC50 (Staphylococcus aureus [42]): 3.6 µg/mL
MIC (Candida albicans [43]): 15.6 µg/mL
MIC (Pichia kudriavzevii [44]): 31.2 µg/mL
SMILES: COC(=O)CCCCCCCCCC[N+](C)(C1CCCCC1)C1CCCCC1.[Cl-]
MFC (Pichia sporocuriosa [1]): 31.2 µg/mL
MFC (Candida albicans [2]): 31.2 µg/mL
MBC (Escherichia coli [4]): > 125 µg/mL
MFC (Candida albicans [5]): 62.5 µg/mL
MBC (Staphylococcus aureus [7]): 7.8 µg/mL
MFC (Candida albicans [8]): 31.2 µg/mL
MIC (Raoultella planticola [10]): > 125 µg/mL
MFC ([Candida] aaseri [11]): 31.2 µg/mL
MFC (Candida albicans [12]): 31.2 µg/mL
MBC (Staphylococcus aureus [13]): 7.8 µg/mL
MFC (Candida albicans [14]): 31.2 µg/mL
MFC (Candida albicans [15]): 31.2 µg/mL
MBC (Micrococcus luteus [18]): 7.8 µg/mL
MBC (Bacillus subtilis [23]): 15.6 µg/mL
MFC (Candida parapsilosis [25]): 62.5 µg/mL
MFC (Candida albicans [27]): 31.2 µg/mL
MFC (Nakaseomyces glabratus [29]): 62.5 µg/mL
MFC (Candida albicans [30]): 62.5 µg/mL
MFC (Candida albicans [31]): 31.2 µg/mL
MFC (Pichia kudriavzevii [38]): 62.5 µg/mL
MBC (Raoultella planticola [40]): > 125 µg/mL
